The nature of data set [1]: Drug level in serum at 600 mg. It counts as ADME, cell-free.
For data set [2], the system named is A549. Description: Immunomodulatory effect in human A549 cells assessed as reduction in IL-1-beta-induced PGE2 formation at 100 ug/ml after 48 hrs by enzyme immunoassay. It is filed as functional, cell-based. The essentials: (§1)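 A549 cells seeded at 1.5 x 10^5/well and grown 24 h, then held overnight in serum- and antibiotic-free medium. Cells exposed to IL-1ß (1 ng/ml) with or without rifampin (10 to 100 µg/ml) in fresh medium for 48 h, with DMSO vehicle at most 0.1%. Cleared supernatants stored at –70°C. PGE2 measured by enzyme immunoassay, triplicate wells.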

The subject of data set [3] is A549. Briefly: Immunomodulatory effect in human A549 cells assessed as reduction in IL-1-beta-induced PGE2 formation at 50 ug/ml after 48 hrs by enzyme immunoassay. It is filed as functional. Further details: scale not given: the % may be the effect or the level left. The essentials: as §1
In data set [4] the test system is A549. Description: Immunomodulatory effect in human A549 cells assessed as reduction in IL-1-beta-induced PGE2 formation at 25 ug/ml after 48 hrs by enzyme immunoassay. It counts as functional. Further details: scale not given: the % may be the effect or the level left. The essentials:
as §1

Data set [5] deals with A549. Description: Cytotoxicity against human A549 cells assessed as cell viability by neutral red uptake assay. It counts as cell-based. The essentials: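 A549 cells in 96-well plates, after treatment, given neutral red at 0.05% final in fresh medium for 1 h. Cells washed with cold PBS containing Ca2+ and Mg2+, then dye extracted with Sorenson's citrate buffer-ethanol. Absorbance read at 540 nm. Viability taken as the absorbance ratio of treated to untreated cells.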

Data set [6] relates to A549. Description: Immunomodulatory effect in human A549 cells assessed as reduction in IL-1-beta-induced [3H]arachidonic acid release measured after 4 hrs of IL1-beta challenge by liquid scintillation counting. It is filed as functional, cell-based. The essentials:
(§2)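 A549 cells (2 x 10^6 per 3-cm plate), grown 24 h, labeled 4 h with [3H]AA at 0.5 µCi/ml in serum-free medium, then washed five times. Incubated in serum-free medium with 1 mg/ml BSA plus IL-1ß (1 ng/ml) ± rifampin, or rifampin alone, or medium alone, for 4 h unless another time is stated. Supernatant counted by liquid scintillation. Release given as % of incorporated label. Inhibition = 100 x [(IL-1ß – medium) – (IL-1ß+rif – rif alone)]/(IL-1ß – medium).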

Data set [7] relates to A549. Description: Immunomodulatory effect in human A549 cells assessed as reduction in spontaneous release of [3H]arachidonic acid by liquid scintillation counting. It counts as functional, cell-based. The essentials: (§3)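 A549 cells prelabeled 4 h with [3H]AA at 0.5 µCi/ml, washed, then kept in serum-free medium with 1 mg/ml BSA, alone or with rifampin, with sampling at set times. Supernatant radioactivity counted by liquid scintillation and given as % of incorporated label. Incorporation estimated by subtracting supernatant counts after labeling from the radioactivity added. Two independent experiments, n = 5 per group.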

Data set [8] deals with A549. Briefly: Immunomodulatory effect in human A549 cells assessed as reduction in IL-1-beta-induced [3H]arachidonic acid release at 10 to 100 ug/ml measured after 4 hrs of IL1-beta challenge by liquid scintillation counting. It is filed as functional, cell-based. The essentials:
as §2

In data set [9] the test system is A549. Briefly: Immunomodulatory effect in human A549 cells assessed as reduction in IL-1-beta-induced [3H]arachidonic acid release at 50 ug/ml measured after 2 hrs of IL1-beta challenge by liquid scintillation counting. It is filed as functional. Further details: scale not given: the % may be the effect or the level left. The essentials: as §2
The subject of data set [10] is A549. Briefly: Immunomodulatory effect in human A549 cells assessed as reduction in IL-1-beta-induced [3H]arachidonic acid release at 50 ug/ml measured after 6 hrs of IL1-beta challenge by liquid scintillation counting. It counts as functional. Further details: scale not given: the % may be the effect or the level left. The essentials: as §2
For data set [11], the system named is A549. Description: Immunomodulatory effect in human A549 cells assessed as reduction in IL-1-beta-induced [3H]arachidonic acid release at 50 ug/ml measured after 19 hrs of IL1-beta challenge by liquid scintillation counting. It is filed as functional. Further details: scale not given: the % may be the effect or the level left. The essentials:
as §2

The subject of data set [12] is A549. Description: Immunomodulatory effect in human A549 cells assessed as reduction in basal release of [3H]arachidonic acid at 50 ug/ml up to 2 hrs by liquid scintillation counting. It counts as functional. Further details: scale not given: the % may be the effect or the level left. The procedure, abridged:
as §3

The subject of data set [13] is A549. Description: Immunomodulatory effect in human A549 cells assessed as reduction in basal release of [3H]arachidonic acid at 50 ug/ml up to 19 hrs by liquid scintillation counting. Further details: scale not given: the % may be the effect or the level left. It counts as functional. The essentials:
as §3

Data set [14] deals with A549. Description: Immunomodulatory effect in human A549 cells assessed as inhibition of Ca2+ ionophore A23187 stimulated-[3H]arachidonic acid release measured after 45 mins of A23187 challenge by liquid scintillation counting. It is filed as functional, cell-based.
The test system of data set [15] is A549. Briefly: Immunomodulatory effect in human A549 cells assessed as inhibition of Ca2+ ionophore A23187 stimulated-[3H]arachidonic acid release measured after 2 hrs of A23187 challenge by liquid scintillation counting. It counts as functional.
Data set [16] concerns A549. Briefly: Immunomodulatory effect in human A549 cells assessed as inhibition of Ca2+ ionophore A23187 stimulated-[3H]arachidonic acid release measured after 4 hrs of A23187 challenge by liquid scintillation counting. It counts as functional.
Data set [17] has as its system A549. Description: Inhibition of IL-1-beta-induced COX2 expression in human A549 cells at 50 ug/ml measured after 24 hrs of IL1-beta challenge by Western blot analysis. It is filed as functional, cell-based. The essentials: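 A549 cells (2 x 10^6 per 3-cm dish) grown 24 h, then 24 h in serum- and antibiotic-free medium. Treated with IL-1ß (1 ng/ml) ± rifampin (50 µg/ml) for 24 h, then lysed in SDS buffer and denatured at 95°C. Blocked in 5% milk/TBST, then rabbit anti-COX-2 (1:1,000) overnight at 4°C. HRP secondary used and detected by ECL, with β-actin as comparator and densitometry.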
(In general: A western blot detects proteins with antibodies after separation by electrophoresis.)

Activity calls are given as the source filed them. The calls are words filed in the database; no cut-off is given here.

In turn, `CO[C@H]1/C=C/O[C@@]2(C)Oc3c(C)c(O)c4c(O)c(c(/C=N/N5CCN(C)CC5)c(O)c4c3C2=O)NC(=O)/C(C)=C\C=C\[C@H](C)[C@H](O)[C@@H](C)[C@@H](O)[C@@H](C)[C@H](OC(C)=O)[C@@H]1C` [RIFAMPIN] returned a Drug uptake in data set [1] of 10 µg/mL. In addition, the Activity result in the data set with A549 [2] was “Dose-dependent effect”; in the data set on A549 [3], 59%; with A549 [4], 45%; in the data set on A549 [5], “Non-toxic”; with A549 [6] it was “Dose-dependent effect”; in the data set on A549 [7], “Dose-dependent effect”. Moreover, the Activity is listed as 53% in the data set on A549 [9]; 79% in the data set with A549 [10]; 95% in the data set with A549 [11]; 47% with A549 [12]; 34% in the data set on A549 [13]. The outcome with A549 [8] was Active. Also, the inhibition entry in the data set with A549 [14] and in the data set on A549 [17] was “inactive” in each case. For the same compound, the figures for the “inhibition (INH)” value in the data set with A549 [15] and with A549 [16] were 5.5% and 8.3%, respectively.

The record behind these values is ChEMBL document CHEMBL1153547, “Rifampin inhibits prostaglandin E2 production and arachidonic acid release in human alveolar epithelial cells” (Antimicrob Agents Chemother, 2007).
